Reference: paper PMC3911823 (The FEBS journal, 2011)
Changes are numbered by the printed parent chain.

Columns and labels:
[1] = molecular target: T1, P450 2B4 E474D (Oryctolagus cuniculus, UniProt P00178, E474D); type: biochemical, rabbit (Oryctolagus cuniculus)
T1 sequence (P00178 with tags, fused parts or gaps E474D limits assumed): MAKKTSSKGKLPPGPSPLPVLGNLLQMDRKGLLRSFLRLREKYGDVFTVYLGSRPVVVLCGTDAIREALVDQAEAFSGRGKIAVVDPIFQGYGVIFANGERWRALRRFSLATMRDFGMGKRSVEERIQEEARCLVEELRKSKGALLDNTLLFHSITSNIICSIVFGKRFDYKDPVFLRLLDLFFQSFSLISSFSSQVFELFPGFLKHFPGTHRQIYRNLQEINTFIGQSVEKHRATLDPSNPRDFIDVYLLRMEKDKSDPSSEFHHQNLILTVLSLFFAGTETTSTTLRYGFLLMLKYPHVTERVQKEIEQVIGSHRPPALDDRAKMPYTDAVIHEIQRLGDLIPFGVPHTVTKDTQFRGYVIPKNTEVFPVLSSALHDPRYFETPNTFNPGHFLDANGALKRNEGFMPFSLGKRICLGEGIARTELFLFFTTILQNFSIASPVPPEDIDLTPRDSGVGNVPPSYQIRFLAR

[2] = molecular target: T2, P450 2B4 H172F (Oryctolagus cuniculus, UniProt P00178, H172F)
T2 sequence (P00178 with tags, fused parts or gaps H172F limits assumed): T1 sequence (P00178 with tags, fused parts or gaps E474D limits assumed) with H153F, D455E

[3] = molecular target: T2, P450 2B4 H172F; remark: listed apart in the source
[4] = molecular target: T3, P450 2B4 H172A (Oryctolagus cuniculus, UniProt P00178, H172A); type: biochemical, rabbit (Oryctolagus cuniculus)
T3 sequence (P00178 with tags, fused parts or gaps H172A limits assumed): T1 sequence (P00178 with tags, fused parts or gaps E474D limits assumed) with H153A, D455E

[5] = molecular target: T4, P450 2B4 H172Q (Oryctolagus cuniculus, UniProt P00178, H172Q); type: biochemical, rabbit (Oryctolagus cuniculus)
T4 sequence (P00178 with tags, fused parts or gaps H172Q limits assumed): T1 sequence (P00178 with tags, fused parts or gaps E474D limits assumed) with H153Q, D455E

[6] = tested on: P450 2B4 mutants; type: biochemical, rabbit (Oryctolagus cuniculus); settings: each mutant except the inactive H172F
[7] = molecular target: T5, P450 2B4 wild type (Oryctolagus cuniculus, UniProt P00178); test: Inhibition of 7-EFC O-deethylation by imidazole inhibitors; type: biochemical, rabbit (Oryctolagus cuniculus)
T5 sequence (P00178 with tags, fused parts or gaps limits assumed): T1 sequence (P00178 with tags, fused parts or gaps E474D limits assumed) with D455E

[8] = molecular target: T3, P450 2B4 H172A; test: as above; type: biochemical, rabbit (Oryctolagus cuniculus)
[9] = molecular target: T4, P450 2B4 H172Q; test: as above; type: biochemical, rabbit (Oryctolagus cuniculus)
[10] = molecular target: T6, P450 2B4 L437A (Oryctolagus cuniculus, UniProt P00178, L437A); test: as above; type: biochemical, rabbit (Oryctolagus cuniculus); settings: rabbit, pH 7.4, probe 7-EFC (50 μM), O-deethylation
T6 sequence (P00178 with tags, fused parts or gaps L437A limits assumed): T1 sequence (P00178 with tags, fused parts or gaps E474D limits assumed) with L418A, D455E

[11] = molecular target: T1, P450 2B4 E474D; test: as above; type: biochemical, rabbit (Oryctolagus cuniculus)
[12] = molecular target: T7, P450 2B4 E474Q (Oryctolagus cuniculus, UniProt P00178, E474Q); test: as above; type: biochemical, rabbit (Oryctolagus cuniculus)
T7 sequence (P00178 with tags, fused parts or gaps E474Q limits assumed): T1 sequence (P00178 with tags, fused parts or gaps E474D limits assumed) with D455Q

[13] = molecular target: T2, P450 2B4 H172F; test: Spectral binding titration of imidazole ligands; set-up: species or system rabbit (Oryctolagus cuniculus); settings: 2B4 H172F versus wild type
Outline: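 Protein was the His-tagged 2B4dH construct (single mutants or wild type), expressed in TOPP3 cells and Ni-NTA purified. Spectra 350–700 nm recorded after serial 5 μl additions of 100 μM 4-CPI or bifonazole. Ks came from a tight-binding equation fit, and the 4-CPI/bifonazole Ks ratio was calculated.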

| decrease (change) in kcat versus wild type [1] [fold] | substrate turnover (activity) [2] | kcat [3] [s⁻¹] | decrease (change) in kcat versus wild type [4] | decrease (change) in kcat versus wild type [5] | change in KM versus wild type [6] [fold] | IC50 [7] [nM] | IC50 [8] [nM] | IC50 [9] [nM] | IC50 at 10 min [10] [nM] | IC50 [11] [nM] | IC50 [12] [nM] | Ks (spectral dissociation constant) higher than wild type 2B4 [13] | Structure (SMILES) |
| --- | --- | --- | --- | --- | --- | --- | --- | --- | --- | --- | --- | --- | --- |
| > 20 | inactive | 0 |  |  |  |  |  |  |  |  |  |  | CCOc1ccc2c(C(F)(F)F)cc(=O)oc2c1 [7-EFC, 7-ethoxy-4-(trifluoromethyl)coumarin] |
|  | inactive | 0 | ~ 2 fold | ~ 2 fold | < 2 |  |  |  |  |  |  |  | COc1ccc2c(C(F)(F)F)cc(=O)oc2c1 [7-MFC, 7-methoxy-4-(trifluoromethyl)coumarin] |
|  |  |  |  |  |  | 900 | 580 | 760 | 50 | 620 | 810 | ~ 20 times | c1ccc(-c2ccc(C(c3ccccc3)n3ccnc3)cc2)cc1 (stereo not drawn) [Bifonazole, bifonazole] |
